# A selection: hits, their analogues and other compounds. The true share with any hit is near 3.5%.
# RGS4 act: RGS4 potentiation or activation; HEK293 M3R/inducible RGS4, carbachol calcium flux Fluo4; hits give low values; B-score at 10 µM; 0.92% of 310,000 active; AID 463111;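 active = B-score of the integrated calcium signal more than 4 SD below the library mean, with starting fluorescence not abnormally high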;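 note: negative B-score means reduced calcium response which marks RGS4 activation or potentiation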
#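 Material: Inducible-RGS4 HEK293 cells carrying M3 receptor; also added: carbachol at ECmax as muscarinic agonist stimulus; incubation: compound preincubation 20 min at room temperature before agonist; signal: Fluo4-AM (2 µM) calcium-flux fluorescence, kinetic read; measure: integrated calcium ratio converted to B score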
# MrgX1 agonist: human MrgX1 receptor agonism, primary screen; Q96LB2; AID 588627; MrgX1-HEK293 cells, Fluo-4 calcium fluorescence, agonist mode; hits give high values; 0.44% of 310,000 active; B-score at 10 µM;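 active = calcium response B-score plate-corrected fluorescence ratio at least 3 library SD, with starting fluorescence B-score inside 5 SD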
# Target sequence (Q96LB2 whole entry, looked up): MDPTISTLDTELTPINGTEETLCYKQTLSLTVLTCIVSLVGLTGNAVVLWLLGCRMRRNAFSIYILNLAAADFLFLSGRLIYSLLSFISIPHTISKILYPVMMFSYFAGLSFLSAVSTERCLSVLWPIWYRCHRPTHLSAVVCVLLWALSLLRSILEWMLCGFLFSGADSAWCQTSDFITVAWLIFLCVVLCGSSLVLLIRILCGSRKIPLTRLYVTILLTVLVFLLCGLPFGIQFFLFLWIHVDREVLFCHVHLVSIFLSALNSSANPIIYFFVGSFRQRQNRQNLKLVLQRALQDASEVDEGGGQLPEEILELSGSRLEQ
#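 Test system: HEK293 cells stably expressing human MrgX1 receptor; amount: 15,000 cells per well; doses: compound delivered in addition one of three; times: overnight plating before 1 h dye loading; detection: Fluo-4 NW calcium-flux fluorescence, kinetic read; read-out basis: B-scored fluorescence response ratio; controls: positive and negative controls per plate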
# MrgX1 antagonist: blocks BAM8-22 activation of human MrgX1 receptor; 1.3% of 310,000 active; MRGX1-HEK293 calcium flux, Fluo-4, BAM8-22 antagonism; hits give low values; AID 588676; B-score at 10 µM;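 active = calcium-response B-score plate-corrected more than 3 library SD below zero, starting fluorescence within 5 deviations, no agonist response on first addition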;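 note: peak minus trough fluorescence over baseline after final BAM8-22 challenge near maximal dose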
# RGS4 block: human RGS4 inhibition | HEK293 M3R/RGS4 inducible, Fluo-4 calcium flux; hits give high values; triggered by carbachol at its EC20 | P49798 | B-score at 10 µM | 0.45% of 310,000 active;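 active = B-score, a plate-corrected calcium signal, over three deviations above library mean, with baseline fluorescence within five deviations of library mean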;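 note: RGS4 expression induced by doxycycline in cells with stable M3 receptor; B-score is computed from the integrated fluorescence ratio over baseline after carbachol; higher B-score means a larger calcium signal and so more RGS4 inhibition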
# Target sequence (P49798 whole entry, looked up): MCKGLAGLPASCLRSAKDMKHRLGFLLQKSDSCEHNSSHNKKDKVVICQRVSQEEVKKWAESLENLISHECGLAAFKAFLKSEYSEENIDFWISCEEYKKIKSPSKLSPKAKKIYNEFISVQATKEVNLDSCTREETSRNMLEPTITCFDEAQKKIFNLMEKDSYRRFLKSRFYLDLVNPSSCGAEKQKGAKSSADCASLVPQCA
# MrgX1 PAM: allosterically activates human MrgX1 receptor signaling; Q96LB2; MrgX1-HEK293, Fluo-4 calcium flux, FDSS; hits give high values; B-score at 10 µM; 0.63% of 310,000 active; AID 588675;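 active = plate-corrected calcium response at least 3 library SD above typical, normal starting fluorescence, not activating the receptor alone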;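 note: compound read alongside a low EC10 to EC30 dose of BAM8-22 agonist; peak minus trough fluorescence over baseline measured at the second addition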
# Numbers stand for hits; – = inactive; · = no result given.
SMILES,RGS4 act,MrgX1 agonist,MrgX1 antagonist,RGS4 block,MrgX1 PAM
COc1ccc(CNC(=O)CCSCc2cccc(F)c2)cc1,–,–,–,–,–
O=C(c1cc(-c2ccc(Cl)cc2)n[nH]1)N1CCN(C(=O)c2ccco2)CC1,–,–,–,–,–
O=C1CC2(CCN(C(=O)C(=O)c3c[nH]c4ccccc34)CC2)Oc2ccccc21,–,–,–,–,–
C[N+]1(C)CCC(=C2c3ccccc3CC(=O)c3sccc32)CC1,-8.3,–,–,–,–
COc1ccc2[nH]c3c(c2c1)CCNC3c1ccc([N+](=O)[O-])o1 (configuration not stated),–,–,-5.63,–,–
CCOCCCNC(=O)CN1C(=O)NC(Cc2c[nH]c3ccccc23)C1=O (configuration not stated),–,–,–,–,–
O=C(Cn1cnc2ccc(Br)cc2c1=O)c1cccs1,–,–,–,–,–
COC(/C(=N/O)c1ccc(Cl)cc1)c1ccccc1 (configuration not stated),–,–,–,–,–
COc1ccccc1S(=O)(=O)Nc1cc(C)nn1-c1ccc(C)cc1,–,–,–,–,–
COC(C(=O)Nc1ccc(NC(=O)C(OC)c2ccccc2)cc1)c1ccccc1 (configuration not stated),–,–,–,–,–
Cc1cc(C(=O)COc2ccccc2Cl)c(C)n1-c1ccc2c(c1)OCO2,-7.51,–,–,–,–
CCC(O)CNc1nc(SC)nc2sc3c(c12)CCN(C)C3 (configuration not stated),-7.2,–,–,–,–
Cc1coc2cc3oc(=O)c(CCC(=O)NCCN4CCOCC4)c(C)c3cc12,–,–,–,–,–
NS(=O)(=O)c1cccc(NC(=O)Cn2cc(C(F)(F)F)cc(Cl)c2=O)c1,–,–,–,–,–
O=C(NCCc1ccc(Cl)cc1)c1ccc(CS(=O)Cc2ccccc2Cl)o1 (configuration not stated),-8.4,–,–,–,–
C=CCN1C(=O)C(CC(=O)Nc2ccc(OCCC)cc2)N(CCCN2CCN(Cc3ccccc3)CC2)C1=S (configuration not stated),–,–,–,–,9.4
COc1cccc(C(=O)COC(=O)CCCC(=O)NC2CCCCC2)c1,–,–,–,–,–
Cc1cccc(NC(=O)C2CCN(S(=O)(=O)c3c(C)nn(C)c3C)CC2)n1,–,–,–,–,–
COc1ccc(CCNC(=O)C2CCC(=O)N(CC3CCCCC3)C2)cc1 (configuration not stated),-7.1,·,·,–,·
Cc1cc(NC(=O)CCC(=O)N(c2ccccc2)C(C(=O)NC2CCCC2)c2ccccc2F)no1 (configuration not stated),–,–,–,–,–
COc1ccccc1NS(=O)(=O)c1ccc(O)c(C(=O)OCc2cccc([N+](=O)[O-])c2)c1,–,–,-6.5,–,–
CC(=O)c1c(C)[nH]c(C(=O)COC(=O)c2cc(S(=O)(=O)N(C)c3ccccc3)ccc2Cl)c1C,–,–,–,–,–
Clc1ccc(CSc2cc3c(nn2)-c2ccccc2CC3)cc1Cl,-8.07,–,–,–,–
CC1(C)OC2C(O1)[C@@H](CO)O[C@H]2n1cnc2c(N)ncnc21 (some centres not stated),–,–,–,–,–
CCCCOc1ccc(C(O)(CC)CCN2CCOCC2)cc1 (configuration not stated),–,–,-6.3,–,–
SMILES,RGS4 act,MrgX1 agonist,MrgX1 antagonist,RGS4 block,MrgX1 PAM
CN(C)CCOC1c2ccccc2CSc2ccccc21 (configuration not stated),-8.88,–,–,–,–
Cc1c([N+](=O)[O-])cc(S(=O)(=O)Nc2ccc(-c3ccc(N4CCCC4)nn3)cc2)cc1[N+](=O)[O-],–,–,–,–,–
COc1cc2c(cc1NC(=O)C(C)Sc1ccc(C)cc1)oc1ccccc12 (configuration not stated),-7,–,–,–,–
CSc1nc(NCc2ccco2)c2c3c(sc2n1)CN(C)CC3,-7.7,–,-4.7,–,–
CCOC(=O)c1c(-c2cccc([N+](=O)[O-])c2)csc1NC(=O)C1CCCCC1,-9.2,–,–,–,–
O=C1NN(c2ccc(F)cc2)C(=O)/C1=C/c1cccs1,–,30,–,–,–
Clc1cccc(-c2nc(NCc3cccnc3)c3ccccc3n2)c1,–,–,–,–,–
O=C1c2cccc3cc([N+](=O)[O-])cc(c23)C(=O)N1CCN1CCCC1,–,·,·,–,·
O=C(/C=C/c1ccccc1)c1ccccn1,–,39,–,–,–
Cc1ccc2oc(=O)c3cc(C(=O)NCCCN4C(C)CCCC4C)sc3c2c1 (configuration not stated),–,–,–,–,–
CCN(CC)CCCCN1c2ccccc2Sc2ccccc21,-7.24,–,–,–,–
Cc1oc2c(CN3CCC(C)CC3)c(O)ccc2c(=O)c1-c1ccccc1,–,–,–,–,–
Cc1cc(=O)[nH]c(N/N=C/c2ccc(C)o2)n1,–,–,-6.6,–,–
OCc1ccccc1SSc1ccccc1CO,–,41,–,–,–
COc1ccccc1-c1nc(SCC(=O)Nc2cc(C)on2)c2c(=O)n(C)c(=O)n(C)c2n1,–,–,–,–,–
Cc1ccc(COn2c(-c3ccc(Cl)cc3Cl)nc3ncccc32)cc1,-8.65,–,–,–,–
CCCCn1c(N)c(N(CCC(C)C)C(=O)c2oc3ccc(OCC)cc3c2C)c(=O)[nH]c1=O,–,–,–,–,–
CCOC(=O)C1CCCN(C(=O)c2ccc([N+](=O)[O-])c(C)c2)C1 (configuration not stated),–,–,–,–,–
C#CCN1C(=O)S/C(=C/C=C/c2ccc(N(C)C)cc2)C1=O,·,–,-5.34,·,–
Cc1ccc(CSC2=NCCN2C(=O)c2ccc([N+](=O)[O-])cc2)cc1,–,–,–,–,–
CCOc1ccccc1N1CCN(C(=O)c2ccc(NS(=O)(=O)c3ccc4[nH]c(=O)[nH]c4c3)cc2)CC1,–,–,–,–,–
Cc1cc(C)nc(SCC(=O)c2ccc([N+](=O)[O-])cc2)n1,–,–,-6.1,–,–
CCOc1ccc(NS(=O)(=O)c2ccc(C(=O)NCC(c3cccs3)N3CCOCC3)cc2)cc1 (configuration not stated),–,–,-6.5,–,–
C(=N\N(Cc1ccccc1)c1ccccc1)/c1cccnc1,-7.9,–,–,–,–
CCN(CC)c1nc(SCCOC(=O)Nc2ccccc2)nc(N(CC)CC)n1,-8.79,–,–,–,–
O=C(O)CSc1nnnn1-c1ccccc1,–,–,–,–,–
COC(=O)c1sc(-c2ccc(Cl)cc2)cc1NC(=O)COCC(=O)O,–,–,–,–,–
